ChEMBL document CHEMBL1144472, “Pyrogallol-based molecules as potent inhibitors of the antiapoptotic Bcl-2 proteins” (J Med Chem, 2007)
pIC50, pKi: −log10 of the molar value. Calls of active or inactive are those of the source. The calls are words filed in the database; no cut-off is given here.

What was measured:
MDA-MB-231 [1] = test: Induction of cell death in human MDA-MB-231 cells after 96 hrs by trypan blue exclusion assay; format: functional, cell-based
In short: (§1)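 MDA-MB-231 breast cancer cells were exposed to the inhibitor for 96 hours across a dose series that included 10, 100 and 1000 nM. Viability was scored by trypan blue exclusion.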

[2] = molecular target: T1, Apoptosis regulator Bcl-2 (Homo sapiens, UniProt P10415); test: Displacement of FAM-Bid BH3 peptide from human recombinant Bcl2 by FP-based binding assay
T1 sequence (P10415 whole entry): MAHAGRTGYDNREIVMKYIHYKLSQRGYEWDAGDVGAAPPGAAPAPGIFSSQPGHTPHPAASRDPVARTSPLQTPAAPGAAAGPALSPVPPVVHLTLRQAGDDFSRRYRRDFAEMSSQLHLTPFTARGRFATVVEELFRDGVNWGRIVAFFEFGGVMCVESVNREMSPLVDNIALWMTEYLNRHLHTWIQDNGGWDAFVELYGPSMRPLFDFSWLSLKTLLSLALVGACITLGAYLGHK
In short: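 Competitive fluorescence-polarization binding assay with recombinant human Bcl-2 and a fluorescently tagged Bid BH3 peptide as tracer. Ki values were derived from the competitive binding curves.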

[3] = molecular target: T1, Apoptosis regulator Bcl-2; test: Displacement of biotinylated Bim BH3 peptide from recombinant His-tagged Bcl2 by ELISA assay
[4] = molecular target: T2, Induced myeloid leukemia cell differentiation protein Mcl-1 (Homo sapiens, UniProt Q07820); test: Displacement of biotinylated Bim BH3 peptide from recombinant His-tagged Mcl1 by ELISA assay
T2 sequence (Q07820 whole entry): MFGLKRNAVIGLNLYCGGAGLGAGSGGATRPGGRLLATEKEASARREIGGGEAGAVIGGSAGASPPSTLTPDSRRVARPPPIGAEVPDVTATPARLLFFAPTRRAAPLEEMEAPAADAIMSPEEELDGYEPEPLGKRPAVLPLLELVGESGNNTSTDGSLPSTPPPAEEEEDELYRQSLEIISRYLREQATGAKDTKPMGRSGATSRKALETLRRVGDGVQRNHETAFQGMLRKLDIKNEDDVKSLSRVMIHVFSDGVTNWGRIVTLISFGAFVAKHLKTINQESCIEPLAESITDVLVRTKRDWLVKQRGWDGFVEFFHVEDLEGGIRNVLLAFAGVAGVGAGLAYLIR

MDA-MB-231 [5] = test: Induction of cell death in human MDA-MB-231 cells at 10 nM after 96 hrs by trypan blue exclusion assay; format: functional, cell-based; in short: as §1
[6] = molecular target: T2, Induced myeloid leukemia cell differentiation protein Mcl-1; test: Displacement of FAM-Bid BH3 peptide from human Mcl1 by FP-based binding assay

SMILES | Activity (MDA-MB-231 [1]) | pKi [2] | pIC50 [3] | pIC50 [4] | Activity (MDA-MB-231 [5]) | pKi [6]
CC(C)c1cc(C(=O)Nc2ccccc2)c(O)c(O)c1O | Dose-dependent effect | 4.50 |  |  |  | 
CC(C)c1cc(C(=O)N2CCc3ccccc3C2)c(O)c(O)c1O | Dose-dependent effect | 5.51 | 4.42 |  |  | 
CC(C)c1cc(C(=O)N2CCc3ccc(S(=O)(=O)NCCc4ccccc4)cc3C2)c(O)c(O)c1O | Dose-dependent effect | 6.23 | 5.18 |  |  | 
CN(C)CC[C@H](CSc1ccccc1)Nc1ccc(S(=O)(=O)NC(=O)c2ccc(N3CCN(Cc4ccccc4-c4ccc(Cl)cc4)CC3)cc2)cc1[N+](=O)[O-] | Dose-dependent effect |  |  |  |  | 
CN(CCCc1ccccc1)S(=O)(=O)c1cc(C(=O)N2CCc3ccc(S(=O)(=O)NCCc4ccccc4)cc3C2)c(O)c(O)c1O | Dose-dependent effect | 6.96 | 6.48 | 7.41 | Active | 6.82
